ChEMBL document CHEMBL4725312, “Pre-clinical evidences of the antileishmanial effects of diselenides and selenocyanates” (Bioorg Med Chem Lett, 2020)
pIC50: −log10 of the molar value. The source made the active and inactive calls. The rule behind the calls is not given here.

Assays:
Leishmania infantum [1] = experiment: Antileishmanial activity against axenic amastigote state of Leishmania infantum incubated for 24 hrs; assay type: functional, organism-based
THP-1 = experiment: Cytotoxicity against human THP-1 cells assessed as reduction in cell viability incubated for 24 hrs; assay type: cell-based; conditions: THP-1, 24 h
[2] = Ratio of IC50 for human THP1 cells to IC50 for axenic amastigote state of Leishmania infantum
Outline: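 Selectivity index was calculated as the THP-1 cytotoxicity IC50 (24 h exposure) divided by the IC50 against L. infantum amastigotes.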

Leishmania infantum [3] = experiment: Antileishmanial activity against axenic amastigote state of Leishmania infantum infected in human THP-1 cells at 3 uM incubated for 48 hrs; assay type: functional, organism-based
Outline: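 THP-1 cells infected with L. infantum amastigotes were exposed to compounds at 3 μM for 48 h. Infection rate was the read-out, with autofluorescence correction applied, and results were reported as means.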

[4] = Inhibition of trypanothione reductase (unknown origin)
Outline: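 Trypanothione reductase inhibition was expressed as IC50, with mepacrine run alongside as the positive-control TryR inhibitor.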

[5] = Ratio of IC50 for mepacrine to IC50 for test compound for inhibition of trypanothione reductase (unknown origin)
Outline: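 Trypanothione reductase inhibition assay, with mepacrine run alongside as the positive-control TryR inhibitor. The value is mepacrine IC50 divided by test-compound IC50 in the same assay.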

Row | pIC50 (Leishmania infantum [1]) | pIC50 [4] | Compound | pIC50 (THP-1) | Ratio IC50 [2] | Activity (Leishmania infantum [3]) | Ratio IC50 [5]
1 | < 4.60 | – | O=C(O)/C=C\C(=O)Nc1ccc([Se][Se]c2ccc(NC(=O)/C=C\C(=O)O)cc2)cc1 | < 4.60 | – | – | –
2 | 6.46 | – | O=C(NC(=[Se])Nc1ccc([Se][Se]c2ccc(NC(=[Se])NC(=O)c3ccno3)cc2)cc1)c1ccno1 | 5.97 | 3.1 | – | –
3 | 4.82 | – | Cc1ccc(C(=O)NC(=[Se])Nc2ccc([Se][Se]c3ccc(NC(=[Se])NC(=O)c4ccc(C)cc4)cc3)cc2)cc1 | < 4.60 | >1.66 | – | –
4 | 5.69 | 4.73 | O=C(O)C1CCCCC1C(=O)Nc1ccc([Se][Se]c2ccc(NC(=O)C3CCCCC3C(=O)O)cc2)cc1 (centres undefined) | < 4.60 | >12.31 | Active | –
5 | 5.34 | – | O=C(NC(=[Se])Nc1ccc([Se][Se]c2ccc(NC(=[Se])NC(=O)c3cccs3)cc2)cc1)c1cccs1 | 4.65 | 4.87 | – | –
6 | < 4.60 | – | O=C(NC(=[Se])Nc1ccc([Se][Se]c2ccc(NC(=[Se])NC(=O)c3ccccc3)cc2)cc1)c1ccccc1 | < 4.60 | – | – | –
7 | 4.87 | – | CSc1ccc(C(=O)NC(=[Se])Nc2ccc([Se][Se]c3ccc(NC(=[Se])NC(=O)c4ccc(SC)cc4)cc3)cc2)cc1 | < 4.60 | >1.85 | – | –
8 | – | 4.77 | CCN(CC)CCCC(C)Nc1c2ccc(Cl)cc2nc2ccc(OC)cc12 (centres undefined) [QUINACRINE] | – | – | – | –
9 | 5.21 | – | O=C(NC(=[Se])Nc1ccc([Se][Se]c2ccc(NC(=[Se])NC(=O)c3cc4ccccc4nc3-c3ccccc3)cc2)cc1)c1cc2ccccc2nc1-c1ccccc1 | 5.07 | 1.34 | – | –
10 | 4.84 | – | O=C(NC(=[Se])Nc1ccc([Se][Se]c2ccc(NC(=[Se])NC(=O)c3cc4ccccc4s3)cc2)cc1)c1cc2ccccc2s1 | < 4.60 | >1.71 | – | –
11 | 5.25 | – | O=C(NC(=[Se])Nc1ccc([Se][Se]c2ccc(NC(=[Se])NC(=O)c3sccc3Cl)cc2)cc1)c1sccc1Cl | < 4.60 | >4.48 | – | –
12 | 5.00 | – | O=C(NC(=[Se])Nc1ccc([Se][Se]c2ccc(NC(=[Se])NC(=O)c3ccc4c(c3)OCO4)cc2)cc1)c1ccc2c(c1)OCO2 | 4.87 | 1.35 | – | –
13 | 5.88 | 4.60 | O=C(O)C1C2C=CC(O2)C1C(=O)Nc1ccc([Se][Se]c2ccc(NC(=O)C3C4C=CC(O4)C3C(=O)O)cc2)cc1 (centres undefined) | < 4.60 | >19.13 | Active | –
14 | 4.98 | – | O=C1COCC(=O)N1c1ccc([Se][Se]c2ccc(N3C(=O)COCC3=O)cc2)cc1 | 5.07 | 0.82 | – | –
15 | – | – | CCCCCCCCCCCCCCCCOP(=O)([O-])OCC[N+](C)(C)C [MILTEFOSINE] | – | 6.51 | – | –
16 | 5.81 | 6.64 | O=C1C=CC(=O)N1c1ccc([Se][Se]c2ccc(N3C(=O)C=CC3=O)cc2)cc1 | 4.82 | 9.91 | Active | 30
17 | 5.04 | – | COc1cc(OC)cc(C(=O)NC(=[Se])Nc2ccc([Se][Se]c3ccc(NC(=[Se])NC(=O)c4cc(OC)cc(OC)c4)cc3)cc2)c1 | < 4.60 | >2.77 | – | –
18 | 4.92 | – | O=C(O)COCC(=O)Nc1ccc([Se][Se]c2ccc(NC(=O)COCC(=O)O)cc2)cc1 | < 4.60 | >2.06 | – | –
19 | 5.10 | – | O=C(O)CCC(=O)Nc1ccc([Se][Se]c2ccc(NC(=O)CCC(=O)O)cc2)cc1 | < 4.60 | >3.16 | – | –
20 | 5.34 | – | O=C(O)c1ccccc1C(=O)Nc1ccc([Se][Se]c2ccc(NC(=O)c3ccccc3C(=O)O)cc2)cc1 | < 4.60 | >5.47 | – | –
21 | 5.68 | 4.66 | O=C1c2ccccc2C(=O)N1c1ccc([Se][Se]c2ccc(N3C(=O)c4ccccc4C3=O)cc2)cc1 | 4.64 | 11.08 | Active | –
22 | < 4.60 | – | O=C(NC(=[Se])Nc1ccc([Se][Se]c2ccc(NC(=[Se])NC(=O)c3ccc(Cl)cc3)cc2)cc1)c1ccc(Cl)cc1 | < 4.60 | – | – | –
23 | 5.51 | – | O=C(NC(=[Se])Nc1ccc([Se][Se]c2ccc(NC(=[Se])NC(=O)c3cnc4ccccc4c3)cc2)cc1)c1cnc2ccccc2c1 | 4.89 | 4.15 | – | –
24 | 5.64 | – | O=C(NC(=[Se])Nc1ccc([Se][Se]c2ccc(NC(=[Se])NC(=O)c3ccc([N+](=O)[O-])cc3)cc2)cc1)c1ccc([N+](=O)[O-])cc1 | < 4.60 | >11.01 | – | –
25 | – | – | CCCCCCCCCCCCCCCCCCOCC(COP(=O)([O-])OCC[N+](C)(C)C)OC (centres undefined) [EDELFOSINE] | – | 6.01 | Active | –
26 | 4.97 | – | N#C[Se]c1ccc(NC(=O)c2ccccc2-c2ccccc2C(=O)O)cc1 | < 4.60 | >2.34 | – | –
27 | 6.17 | 5.04 | O=C(NC(=[Se])Nc1ccc([Se][Se]c2ccc(NC(=[Se])NC(=O)c3ccco3)cc2)cc1)c1ccco1 | 5.13 | 11.19 | Active | –

Row | Compound | pIC50 (Leishmania infantum [1]) | pIC50 [4] | pIC50 (THP-1) | Ratio IC50 [2] | Activity (Leishmania infantum [3]) | Ratio IC50 [5]
28 | N#C[Se]c1ccc(NC(=O)COCC(=O)O)cc1 | < 4.60 | – | < 4.60 | – | – | –
29 | N#C[Se]c1ccc(NC(=O)C2C3C=CC(O3)C2C(=O)O)cc1 (centres undefined) | 5.49 | 6.27 | 4.67 | 7.76 | inactive | 30
30 | N#C[Se]c1ccc(NC(=O)c2ccccc2C(=O)O)cc1 | < 4.60 | – | < 4.60 | – | – | –
31 | N#C[Se]c1ccc(NC(=O)c2nccnc2C(=O)O)cc1 | < 4.60 | – | < 4.60 | – | – | –
32 | N#C[Se]c1ccc(NC(=O)C2CCCCC2C(=O)O)cc1 (centres undefined) | 4.97 | – | < 4.60 | >2.35 | – | –
33 | N#C[Se]c1ccc(NC(=O)/C=C\C(=O)O)cc1 | < 4.60 | – | < 4.60 | – | – | –
34 | N#C[Se]c1ccc(NC(=O)CCC(=O)O)cc1 | 4.95 | – | < 4.60 | >2.2 | – | –
